Assays:
Format in all cases: functional
[1] = species on record: Cavia porcellus; experiment: In vitro bradycardiac activity on isolated right atrium of guinea pig.; settings: Cardiac atrium
Outline: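 Male Hartley guinea pigs (250–400 g); spontaneously beating right atria in Tyrode's solution at 37 °C, 95% O2/5% CO2, 1 g tension, 90 min equilibration. Compound added cumulatively at 45 min intervals; beat rate counted from isometric contraction. Value = concentration giving 30% reduction from initial spontaneous rate; mean ± SEM, three to six experiments.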

[2] = test system: Rattus norvegicus; experiment: In vivo effect on mean blood pressure of anesthetized rats following 3 mg/kg i.v.; settings: route intravenous
Outline: (§1)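 Male Wister rats (270–350 g), anesthetized (pentobarbital ip per methods; urethane per text). Compound at 3 mg/kg (salt form) in aqueous solution or saline, iv via jugular vein catheter. HR taken from the blood-pressure pulse wave; MBP = DBP + (SBP−DBP)/3. Maximal percent change from initial value; mean ± SEM, three to four experiments.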

[3] = test system: Rattus norvegicus; experiment: In vivo effect on heart rate of anesthetized rats following 3 mg/kg i.v.; settings: route intravenous; outline: as §1

COC(=O)c1ccc(OCCCN2CCCC(N3CCc4cc(OC)c(OC)cc4C3=O)C2)cc1.Cl (stereo not given)
EC30 [1]: 110 nM
Change [2]: -2.3%
Change [3]: -30%

COc1cc2c(cc1OC)C(=O)N(C1CCCN(CCCOc3ccc4c(c3)OCCO4)C1)CC2.Cl (stereo not given)
EC30 [1]: 130 nM
Change [2]: -12%
Change [3]: -44%

COc1cc2c(cc1OC)C(=O)N(C1CCCN(CCCOc3ccccc3)C1)CC2.Cl (stereo not given)
EC30 [1]: 390 nM
Change [2]: 3.2%
Change [3]: -32%

COc1cc2c(cc1OC)C(=O)N(C1CCCN(CCCOc3ccc4c(c3)OCO4)C1)CC2.Cl (stereo not given)
EC30 [1]: 67 nM
Change [2]: -14%
Change [3]: -48%

COc1cc2ccn(C3CCCN(CCCOc4ccc5c(c4)OCO5)C3)c(=O)c2cc1OC.Cl (stereo not given)
EC30 [1]: 200 nM
Change [2]: 11%
Change [3]: -26%

COc1cc2c(cc1OC)C(=O)N(C1CCCN(CCCOc3cc(OC)c(OC)c(OC)c3)C1)CC2 (stereo not given)
EC30 [1]: 1600 nM

COc1cc2c(cc1OC)C(=O)N(C1CCCN(CCCOc3ccc4c(c3)CCC4)C1)CC2 (stereo not given)
EC30 [1]: 890 nM

COc1cc2c(cc1OC)C(=O)N(C1CCCN(CCCOc3ccc(N)cc3)C1)CC2 (stereo not given)
EC30 [1]: 1600 nM

COc1cc2c(cc1OC)C(=O)N(C1CCCN(CCCOc3ccc(NC(C)=O)cc3)C1)CC2 (stereo not given)
EC30 [1]: 760 nM

COc1ccc(C(=O)N(C)C2CCCN(CCCOc3ccc4c(c3)OCO4)C2)cc1OC (stereo not given)
EC30 [1]: 3500 nM

COc1cc2c(cc1OC)C(=O)N(C1CCCN(CCCOc3ccc(OC(C)C)cc3)C1)CC2 (stereo not given)
EC30 [1]: 330 nM

COc1cc2c(cc1OC)C(=O)N(C1CCCN(CCCOc3ccc(Br)cc3)C1)CC2 (stereo not given)
EC30 [1]: 470 nM

COc1ccc(C(=O)NC2CCCN(CCCOc3ccc4c(c3)OCO4)C2)cc1OC.Cl (stereo not given)
EC30 [1]: 420 nM
Change [2]: -11%
Change [3]: -29%

COc1cc2c(cc1OC)C(=O)N(C1CCCN(CCCOc3ccc(C)cc3)C1)CC2.Cl (stereo not given)
EC30 [1]: 140 nM
Change [2]: -12%
Change [3]: -37%

COc1cc2c(cc1OC)C(=O)N([C@@H]1CCCN(CCCOc3ccc4c(c3)OCO4)C1)CC2.Cl
EC30 [1]: 79 nM
Change [2]: -13%
Change [3]: -55%

COc1cc2c(cc1OC)C(=O)N(C1CCCN(CCCOc3ccc(C(N)=O)cc3)C1)CC2 (stereo not given)
EC30 [1]: 5700 nM

COc1cc2c(cc1OC)C(=O)N(C1CCCN(CCCOc3ccc(O)cc3)C1)CC2 (stereo not given)
EC30 [1]: 890 nM

COc1cc2c(cc1OC)C(=O)N(C1CCCN(CCCOc3ccc4[nH]ccc4c3)C1)CC2 (stereo not given)
EC30 [1]: 360 nM

CCCOc1ccc(OCCCN2CCCC(N3CCc4cc(OC)c(OC)cc4C3=O)C2)cc1 (stereo not given)
EC30 [1]: 270 nM

COc1cc2c(cc1OC)C(=O)N(C1CCCN(CCCOc3ccc(OCc4ccccc4)cc3)C1)CC2 (stereo not given)
EC30 [1]: 1300 nM

COc1cc2c(cc1OC)CN(C1CCCN(CCCOc3ccc4c(c3)OCO4)C1)CC2.Cl (stereo not given)
EC30 [1]: 250 nM
Change [2]: -7.1%
Change [3]: -47%

COc1cc2c(cc1OC)C(=O)N(C1CCCN(CCCOc3ccc(C(F)(F)F)cc3)C1)CC2 (stereo not given)
EC30 [1]: 790 nM

COc1cc2c(cc1OC)C(=O)N(C1CCCN(CCCOc3ccc(Cl)cc3)C1)CC2.Cl (stereo not given)
EC30 [1]: 350 nM
Change [2]: -12%
Change [3]: -32%

COc1cc2c(cc1OC)C(=O)N(C1CCCN(CCCOc3ccccc3OC)C1)CC2 (stereo not given)
EC30 [1]: 390 nM

COc1ccc(OCCCN2CCCC(N3CCc4cc(OC)c(OC)cc4C3=O)C2)cc1.Cl (stereo not given)
EC30 [1]: 99 nM
Change [2]: -16%
Change [3]: -49%

COc1ccc(OCCCN2CCCC(N3CCc4cc(OC)c(OC)cc4C3=O)C2)cc1OC.Cl (stereo not given)
EC30 [1]: 110 nM
Change [2]: -18%
Change [3]: -56%

COc1ccc(CCN(C)CCCN2CCc3cc(OC)c(OC)cc3CC2=O)cc1OC.Cl [ZATEBRADINE HYDROCHLORIDE]
EC30 [1]: 260 nM
Change [2]: 5.4%
Change [3]: -47%

COc1cc2c(cc1OC)C(=O)N(C1CCCN(CCCOc3ccc(C#N)cc3)C1)CC2.Cl (stereo not given)
EC30 [1]: 240 nM
Change [2]: -6.8%
Change [3]: -23%

COc1cc2c(cc1OC)C(=O)N(C1CCCN(CCCOc3ccc(F)cc3)C1)CC2.Cl (stereo not given)
EC30 [1]: 240 nM
Change [2]: -17%
Change [3]: -39%

COc1cc2ncn(C3CCCN(CCCOc4ccc5c(c4)OCO5)C3)c(=O)c2cc1OC.Cl (stereo not given)
EC30 [1]: 260 nM
Change [2]: -20%
Change [3]: -34%

COc1cc2c(cc1OC)C(=O)N([C@H]1CCCN(CCCOc3ccc4c(c3)OCO4)C1)CC2.Cl
EC30 [1]: 68 nM
Change [2]: -23%
Change [3]: -53%

COc1cc2[nH]c(=O)n(C3CCCN(CCCOc4ccc5c(c4)OCO5)C3)c(=O)c2cc1OC (stereo not given)
EC30 [1]: 920 nM

COc1cccc(OCCCN2CCCC(N3CCc4cc(OC)c(OC)cc4C3=O)C2)c1.Cl (stereo not given)
EC30 [1]: 140 nM
Change [2]: -11%
Change [3]: -47%

CCOc1ccc(OCCCN2CCCC(N3CCc4cc(OC)c(OC)cc4C3=O)C2)cc1.Cl (stereo not given)
EC30 [1]: 97 nM
Change [2]: -7.8%
Change [3]: -49%

COc1cc2c(cc1OC)C(=O)N(C1CCCN(CCCOc3ccc([N+](=O)[O-])cc3)C1)CC2.Cl (stereo not given)
EC30 [1]: 270 nM
Change [2]: 41%
Change [3]: -5.6%

Reference: ChEMBL document CHEMBL1145139, “Synthesis and pharmacological evaluation of 1-oxo-2-(3-piperidyl)-1,2,3,4- tetrahydroisoquinolines and related analogues as a new class of specific bradycardic agents possessing I(f) channel inhibitory activity” (2003)
